Test results from ChEMBL document CHEMBL1124101, “Asymmetrical bisintercalators as potential antitumor agents” (1988).

What was measured:
Mus musculus = species: Mus musculus; assay: Treated mean survival time per control mean survival time.; assay type: functional
Nucleic Acid = assay: Binding affinity for DNA; assay type: nucleic-acid assay
Procedure, shortened: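 Fluorometric competition with ethidium dimer (6.4 × 10^-7 M) pre-equilibrated 24 h with calf thymus DNA (1.6 × 10^-6 M base pairs). Drug was added at varying concentrations. Fluorescence was excited at 540 nm and read at 610 nm. Bound ethidium dimer per base pair was derived, and computed displacement curves were fitted to the experimental ones to give apparent affinity constants (M^-1).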

Escherichia coli = assay: Cytotoxicity on Escherichia coli polA strain mutant expressed as dose required to inhibit 37% of cell growth; assay type: functional
L1210 [1] = assay: Optimal dose for anti-tumor activity in vivo on L1210-infected mice; assay type: functional, Mus musculus
L1210 [2] = assay: Maximal tolerated dose for anti-tumor activity in vivo on L1210-infected mice; assay type: functional, Mus musculus
L1210 [3] = assay: Dose required to inhibit the cloning efficiency to a factor of 37%,measured in vitro on L1210 cells after 24-h exposure
L1210 [4] = assay: Dose that inhibits 50% of the L1210 cell growth after 24 hr exposure to the compound.; assay type: functional; conditions: Mus musculus, L1210, 24 h; read-out: ED50 (the source's name)

| Structure (SMILES) | T/C (Mus musculus) [%] | K app x10e-7 (Nucleic Acid) [M⁻¹] | EC37 (Escherichia coli) [µM] | OD (L1210 [1]) [mg/kg] | MTD (L1210 [2]) [mg/kg] | EC37 (L1210 [3]) [µM] | EC50 (L1210 [4]) [nM] |
| --- | --- | --- | --- | --- | --- | --- | --- |
| COc1ccc2[nH]c3ccc4cc[n+](CCN5CCC(CC6CCN(CC[n+]7ccc8ccc9[nH]c%10ccc(OC)cc%10c9c8c7)CC6)CC5)cc4c3c2c1.CS(=O)(=O)[O-].CS(=O)(=O)[O-] | 175 | 10 | 0.021 | 7 | 30 | 0.063 | 1080 |
| COc1ccc2[nH]c3ccc4cc[n+](CCN5CCC(CCC6CCN(CC[n+]7ccc8ccc9[nH]c%10ccc(OC)cc%10c9c8c7)CC6)CC5)cc4c3c2c1.CS(=O)(=O)[O-].CS(=O)(=O)[O-] | 143 | 7 | 0.015 | 5 | 20 | 0.22 | 1340 |
| COc1ccc2c(c1)c1c3c[n+](CCN4CCC(CCC5CCN(CC[n+]6ccc7ccc8c(c7c6)c6cc(OC)ccc6n8C)CC5)CC4)ccc3ccc1n2C.CS(=O)(=O)[O-].CS(=O)(=O)[O-] | 170 | 3 | 0.225 | 5 | 10 | 0.77 | 900 |
| COc1ccc2c(c1)c1c3c[n+](CCN4CCC(C5CCN(CC[n+]6ccc7ccc8c(c7c6)c6cc(OC)ccc6n8C)CC5)CC4)ccc3ccc1n2C.CS(=O)(=O)[O-].CS(=O)(=O)[O-] | 178 | 2 | 0.013 | 2.5 | 10 | 0.006 | 360 |
| COc1ccc2c(c1)c1c3c[n+](CCN4CCC(CC5CCN(CC[n+]6ccc7ccc8c(c7c6)c6cc(OC)ccc6n8C)CC5)CC4)ccc3ccc1n2C.CS(=O)(=O)[O-].CS(=O)(=O)[O-] | 190 | 20 | 0.014 | 3 | 10 | 0.013 | 700 |
| COc1ccc2c(c1)c1c3c[n+](CCCN4CCC(C5CCN(CC[n+]6ccc7ccc8c(c7c6)c6cc(OC)ccc6n8C)CC5)CC4)ccc3ccc1n2C.CS(=O)(=O)[O-].CS(=O)(=O)[O-] | 128 | 1 | 0.025 | 10 | 10 | 0.112 | > 900 |
| COc1ccc2[nH]c3ccc4cc[n+](CCCN5CCC(C6CCN(CC[n+]7ccc8ccc9[nH]c%10ccc(OC)cc%10c9c8c7)CC6)CC5)cc4c3c2c1.CS(=O)(=O)[O-].CS(=O)(=O)[O-] | 137 | 5 | 0.016 | 10 | 20 | 0.09 | 720 |
| COc1ccc2nc3cc(Cl)ccc3c(NCCN3CCC(C4CCN(CC[n+]5ccc6ccc7[nH]c8ccc(OC)cc8c7c6c5)CC4)CC3)c2c1.[Cl-] | – | 5 | 0.057 | 15 | 15 | 17 | 2700 |
| COc1ccc2c(c1)c1c3c[n+](CCN4CCC(CCCC5CCN(CC[n+]6ccc7ccc8c(c7c6)c6cc(OC)ccc6n8C)CC5)CC4)ccc3ccc1n2C.CS(=O)(=O)[O-].CS(=O)(=O)[O-] | – | 20 | 0.009 | 10 | 10 | 0.15 | 260 |
| COc1ccc2[nH]c3ccc4cc[n+](CCN5CCC(C6CCN(CC[n+]7ccc8ccc9[nH]c%10ccc(OC)cc%10c9c8c7)CC6)CC5)cc4c3c2c1.CS(=O)(=O)[O-].CS(=O)(=O)[O-] | 182 | 1 | 0.013 | 10 | 10 | 0.024 | 190 |
| COc1ccc2[nH]c3ccc4cc[n+](CCN5CCC(CCCC6CCN(CC[n+]7ccc8ccc9[nH]c%10ccc(OC)cc%10c9c8c7)CC6)CC5)cc4c3c2c1.CS(=O)(=O)[O-].CS(=O)(=O)[O-] | – | 5 | 0.087 | 5 | 10 | 0.14 | 340 |
| COc1ccc2nc3cc(Cl)ccc3c(NCCN3CCC(C4CCN(CC[n+]5ccc6ccc7c(c6c5)c5cc(OC)ccc5n7C)CC4)CC3)c2c1.CS(=O)(=O)[O-] | – | 10 | 0.029 | 15 | 15 | >0.9 | 240 |
